These results are taken from ChEMBL document CHEMBL1157671, “Synthesis and biological evaluation of trifluralin analogues as antileishmanial agents” (Bioorg Med Chem, 2010).

Where only a bound is given, the exact number is not on record here.

Series [1] can be described thus: Cytotoxicity against human RBC assessed as hemolysis after 1 hr by microplate reader method. The series is classed as cell-based, Erythrocyte. To be noted: red blood cells (RBC). In a few lines: (§1)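 Washed RBCs from EDTA blood of healthy donors mixed 1:1 with compound in PBS (100 to 6.25 μM), 1 h at 37 °C, then centrifuged. Supernatant absorbance at 550 nm, reference 620 nm; % hemolysis = (A − A0)/(Amax − A0) × 100, PBS background, water as 100%. Triplicates.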

Series [2] in a line: Cytotoxicity against human RBC assessed as hemolysis at 100 uM after 1 hr by microplate reader method. The class given is cell-based, Erythrocyte. The conditions noted are these: red blood cells (RBC), read-out: Activity. In a few lines: as §1
Series [3] relates to Leishmania infantum. Nature of the series: Antileishmanial activity against Leishmania infantum A1 amastigotes infected in human THP1 cells assessed as reduction in intracellular parasite load after 48 hrs by Giemsa staining. To be noted: A1, THP-1, 48 h. The series is classed as functional, organism-based. An outline of the steps: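 THP-1 differentiated with 1 μM retinoic acid for 72 h, then infected overnight with L. infantum promastigotes at 8:1 parasite/cell, 37 °C/5% CO2. Free parasites removed over Histopaque 1077; cells at 4 × 10^5/mL exposed to compound 48 h at 37 °C/5% CO2. Infected cells counted microscopically after Giemsa staining; IC50 ± σ by sigmoidal regression, three independent experiments.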

The nature of series [4]: Ratio of miltefosine HC50 to compound HC50 for human RBC. The conditions noted are these: red blood cells (RBC), read-out: Ratio IC50. The series is classed as cell-based, Erythrocyte.
The nature of series [5]: Cytotoxicity against human THP1 cells after 48 hrs by propidium iodide and SYBR14 satining-base flow cytometry. The class given is cell-based. The conditions noted are these: THP-1 cells. In a few lines: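 THP-1 cells at 1×10^6 cells/mL treated with compound (50 to 1.56 μM); stained with 12 μM PI and 100 nM SYBR-14 and live/dead ratio read by flow cytometry (488 nm laser; 545 and 645 nm emission). Incubation time given as 72 h in methods, 48 h in figure legend. Triplicates; CC50 derived from dose–response.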

Series [6] can be described thus: Aqueous solubility in water by UV spectrophotometry. To be noted: buffer.
Series [7] relates to Leishmania infantum. Nature of the series: Ratio of miltefosine IC50 to compound IC50 for Leishmania infantum A1 amastigotes infected in human THP1 cells. The series is classed as functional, THP-1.
Series [8] deals with Leishmania infantum. As to the kind of experiment: Antileishmanial activity against Leishmania infantum MHOM/TN/80/IPT1/LEM 235 promastigotes after 72 hrs by propidium iodide and SYBR14 satining-base flow cytometry. The class given is functional, organism-based. To be noted: MHOM/TN/80/IPT1/LEM 235, 72 h. In a few lines:
(§2)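 Promastigotes grown in RPMI 1640 with 10% FCS, L-glutamine and antibiotics at 26 °C; seeded at 1×10^6 cells/mL with compound (DMSO/ethanol 50:50 stock, 2-fold dilutions 100 to 0.8 μM in medium) at 26 °C for 72 h. Stained with 12 μM PI and 100 nM SYBR-14 in HEPES-buffered saline with 10% BSA; live/dead read by flow cytometry. IC50 ± σ by sigmoidal regression, three independent experiments.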

Another series relates to Leishmania donovani. Nature of the series: Antileishmanial activity against Leishmania donovani MHOM/IN/80/DD8/LEM 703 promastigotes after 72 hrs by propidium iodide and SYBR14 satining-base flow cytometry. The series is classed as functional, organism-based. To be noted: MHOM/IN/80/DD8/LEM 703, 72 h. In a few lines: as §2

The HC50 is the concentration that lyses half of the red blood cells. What is called IC50 is the concentration at which inhibition is half-maximal. Usually CC50 stands for the concentration at which the toxic effect on the cells reaches its halfway point. Consider `O=[N+]([O-])c1cc(C(F)(F)F)cc([N+](=O)[O-])c1Nc1cccc(O)c1`, for which the HC50 at 1 h in series [1] was more than 100 µM. The hemolysis at 1 h, 100 µM in [2] came to 1.4%. Further, in the series on Leishmania infantum [3], the IC50 was 2.2 µM. Also, the selectivity ratio in [4] was 2. Also, half-maximal cytotoxicity in series [5] (CC50 at 48 h) was put at 35 µM. In series [6], the solubility is 9.5 ppm.

For the compound `O=[N+]([O-])c1cc(C(F)(F)F)cc([N+](=O)[O-])c1Nc1ccccc1O`, the HC50 at 1 h in series [1] is more than 100 µM. Moreover, the hemolysis at 1 h, 100 µM in [2] amounted to 1.2%. The IC50 with Leishmania infantum [3] amounted to 1.1 µM. Also, the “Ratio IC50” value with Leishmania infantum [7] is 2.5. For the same compound, in series [4], the selectivity ratio is 2. The compound further displayed a CC50 at 48 h in series [5] of more than 50 µM. Besides, the solubility in [6] worked out at 20 ppm.

As for `CN(C)c1c([N+](=O)[O-])cc(C(F)(F)F)cc1[N+](=O)[O-]`, the HC50 at 1 h in series [1] was more than 100 µM. Also, the hemolysis at 1 h, 100 µM in [2] amounted to 0%. For the same compound, the IC50 is more than 100 µM in the series on Leishmania infantum [8], more than 100 µM in the series with Leishmania donovani and 7.3 µM in the series on Leishmania infantum [3]. Besides, the selectivity ratio in [4] was determined as 2. In series [5], this compound gave a CC50 at 48 h of more than 50 µM. For the same compound, the solubility in series [6] turned out to be 4.6 ppm.

For the compound `CCCCCN(CCO)c1c([N+](=O)[O-])cc(C(F)(F)F)cc1[N+](=O)[O-]`, the HC50 at 1 h in [1] is more than 100 µM. Moreover, the hemolysis at 1 h, 100 µM in [2] amounted to 0.8%. The IC50 with Leishmania infantum [3] was more than 50 µM. The selectivity ratio in [4] came out at 2. In series [5], this compound showed a CC50 at 48 h of more than 50 µM. Besides, the solubility in [6] came to 6 ppm.

For the compound `CCCCCCN(CCO)c1c([N+](=O)[O-])cc(C(F)(F)F)cc1[N+](=O)[O-]`, the HC50 at 1 h in series [1] is more than 100 µM. Also, the hemolysis at 1 h, 100 µM in [2] stood at 0.7%. Moreover, the IC50 in the series with Leishmania infantum [3] is more than 50 µM. Also, the selectivity ratio in series [4] was determined as 2. This compound also returned a CC50 at 48 h in [5] of 10 µM. This compound also gave a solubility in series [6] of 5.7 ppm.

Consider `CCCN(CCO)c1c([N+](=O)[O-])cc(C(F)(F)F)cc1[N+](=O)[O-]`, for which the HC50 at 1 h in series [1] is more than 100 µM. Moreover, the hemolysis at 1 h, 100 µM in series [2] amounted to 0.2%. For the same compound, the values for the IC50 with Leishmania infantum [8], with Leishmania donovani and in the series with Leishmania infantum [3] were more than 100 µM, more than 100 µM and more than 50 µM, respectively. Also, the selectivity ratio in [4] was 2. For the same compound, the CC50 at 48 h in series [5] was more than 50 µM. Further, in series [6], the solubility is recorded as 72.3 ppm.

Consider `O=[N+]([O-])c1cc(C(F)(F)F)cc([N+](=O)[O-])c1N1CCOCC1`, for which the HC50 at 1 h in series [1] is more than 100 µM. For the same compound, the hemolysis at 1 h, 100 µM in series [2] was 0.3%. Besides, the IC50 was more than 100 µM in the series with Leishmania infantum [8], more than 100 µM in the series with Leishmania donovani and 0.5 µM with Leishmania infantum [3]. Besides, in the series on Leishmania infantum [7], the Ratio IC50 is 5. For the same compound, in series [4], the selectivity ratio was found to be 2. In series [5], this compound displayed a CC50 at 48 h of more than 50 µM. In [6], the solubility came to 18.6 ppm.

As for `CCCCN(CCO)c1c([N+](=O)[O-])cc(C(F)(F)F)cc1[N+](=O)[O-]`, the HC50 at 1 h in [1] was more than 100 µM. Further, in series [2], the hemolysis at 1 h, 100 µM stood at 0.5%. For the same compound, the IC50 was more than 100 µM in the series on Leishmania infantum [8], more than 100 µM in the series with Leishmania donovani and 1.2 µM in the series on Leishmania infantum [3]. Besides, the “Ratio IC50” value in the series with Leishmania infantum [7] turned out to be 2.5. The selectivity ratio in series [4] stood at 2. Also, in [5], the CC50 at 48 h is more than 50 µM. Also, in series [6], the solubility is recorded as 22.6 ppm.

With `O=[N+]([O-])c1cc(C(F)(F)F)cc([N+](=O)[O-])c1N1CCCCC1`, the HC50 at 1 h in series [1] was more than 100 µM. Moreover, the hemolysis at 1 h, 100 µM in series [2] is 1.2%. Also, the IC50 in the series with Leishmania infantum [3] is more than 50 µM. Also, the selectivity ratio in series [4] came to 2. In [5], this compound had a CC50 at 48 h of more than 50 µM. This compound also returned a solubility in series [6] of 0.8 ppm.

`CCN(CCO)c1c([N+](=O)[O-])cc(C(F)(F)F)cc1[N+](=O)[O-]`: in series [1], the HC50 at 1 h was more than 100 µM. In [2], the hemolysis at 1 h, 100 µM amounted to 0.4%. In addition, the IC50 is more than 100 µM with Leishmania infantum [8], more than 100 µM in the series on Leishmania donovani and more than 50 µM in the series with Leishmania infantum [3]. Also, the selectivity ratio in series [4] is 2. In [5], this compound came in with a CC50 at 48 h of more than 50 µM. In addition, the solubility in [6] is given as 157.4 ppm.

For the compound `O=[N+]([O-])c1cc(C(F)(F)F)cc([N+](=O)[O-])c1Nc1ccc(O)cc1`, the HC50 at 1 h in series [1] is more than 100 µM. Further, in series [2], the hemolysis at 1 h, 100 µM is 1.4%. Also, the IC50 is 2.2 µM with Leishmania infantum [8], 0.6 µM in the series on Leishmania donovani and 1.8 µM with Leishmania infantum [3]. Further, the selectivity ratio in series [4] worked out at 2. The midpoint of cytotoxicity in [5], the CC50 at 48 h, lay at 40 µM. Further, in series [6], the solubility is 11.4 ppm.

Regarding `O=[N+]([O-])c1cc(C(F)(F)F)cc([N+](=O)[O-])c1NC1CCCCC1`, in [1], the HC50 at 1 h is more than 100 µM. In series [2], the hemolysis at 1 h, 100 µM was 1.1%. The IC50 with Leishmania infantum [3] was determined as 9.1 µM. Also, in [4], the selectivity ratio worked out at 2. This compound displayed a CC50 at 48 h in [5] of more than 50 µM. The compound further had a solubility in series [6] of 0.1 ppm.

`CCCCCCCCCCCCCCCCOP(=O)([O-])OCC[N+](C)(C)C` [MILTEFOSINE]: the HC50 at 1 h in series [1] came to 38.3 µM. The IC50 in the series with Leishmania infantum [3] amounted to 2.7 µM. Also, half-maximal cytotoxicity in [5] (CC50 at 48 h) was put at 28.6 µM.

As for `CCCN(CCC)c1c([N+](=O)[O-])cc(C(F)(F)F)cc1[N+](=O)[O-]` [TRIFLURALIN], the HC50 at 1 h in [1] was more than 100 µM. Also, the hemolysis at 1 h, 100 µM in [2] was found to be 1.3%. Besides, the IC50 with Leishmania infantum [8] is more than 100 µM; in the series on Leishmania donovani it was more than 100 µM; in the series with Leishmania infantum [3], more than 50 µM. The selectivity ratio in series [4] turned out to be 2. In series [5], this compound returned a CC50 at 48 h of more than 50 µM. The compound further registered a solubility in series [6] of 0.5 ppm.
